The first experiment deals with HEK293. Nature of the experiment: Residual mouse GAT4-mediated [3H]GABA uptake expressed in human HEK cells at 100 uM.
Conditions: not given
Consider `CC(C)(C)CC(C)(C)n1nnnc1CNC(c1ccccc1)c1ccccc1`, for which the level, % of control came out at 56.9%.
Same read-out and setting: under `c1ccc(C(CCCNCc2nnnn2C2CCCCC2)c2ccccc2)cc1` stands 43.2%; under `c1ccc(C(NCc2nnn[nH]2)c2ccccc2)cc1`, 85.4%.
In turn, `CC(C)(C)CC(C)(C)n1nnnc1CNCCCn1c2ccccc2c2ccccc21` displayed a level, % of control of 59.7%.
In turn, `C(CNCc1nnn[nH]1)=C(c1ccccc1)c1ccccc1` gave a level, % of control of 79.6%.
As for `c1ccc(Cn2nnnc2CNCCCC(c2ccccc2)c2ccccc2)cc1`, the level, % of control came to 49.6%.
The same measure, in the same setting: under `C(CCNCc1nnn[nH]1)=C(c1ccccc1)c1ccccc1` stands 101%.
`C(CCNCc1nnnn1C1CCCCC1)=C(c1ccccc1)c1ccccc1` returned a level, % of control of 58.2%.
As to `c1ccc(Cn2nnnc2CNCC(c2ccccc2)c2ccccc2)cc1`, the level, % of control came to 52.3%.
Still for that read-out and setting: under `CCCCNCc1nnn[nH]1` stands 71.5%.
In the case of `c1ccc(C(CCCNCc2nnn[nH]2)c2ccccc2)cc1`, the level, % of control was determined as 87.4%.
The same measure, in the same setting: the result for `CC(C)(C)CC(C)(C)n1nnnc1CN1CCNCC1` reads 78.4%; that for `c1ccc(C(CCNCc2nnn[nH]2)c2ccccc2)cc1`, 80.5%; that for `c1ccc(C(CNCc2nnn[nH]2)c2ccccc2)cc1`, 71.2%.
Still for that read-out and setting: under `C(CCNCc1nnnn1Cc1ccccc1)=C(c1ccccc1)c1ccccc1` stands 53.1%; under `CC(C)(C)CC(C)(C)n1nnnc1CN1CCOCC1`, 90.5%.
Same read-out and setting: under `c1ccc(Cn2nnnc2CNC(c2ccccc2)c2ccccc2)cc1` stands 57.2%; under `c1ccc2c(c1)c1ccccc1n2CCCNCc1nnn[nH]1`, 78.7%.

The next experiment concerns the target Sodium- and chloride-dependent GABA transporter 1 (Mus musculus) (UniProt P31648). Nature of the experiment: Residual mouse GAT1-mediated [3H]GABA uptake expressed in human HEK cells at 100 uM. To be noted: HEK293.
What is called residual activity is the signal under treatment as a percentage of the control signal. On to `CC(C)(C)CC(C)(C)n1nnnc1CNC(c1ccccc1)c1ccccc1`, for which the residual activity was determined as 85.6%.
Regarding `CC(C)(C)CC(C)(C)n1nnnc1CNCCCC(c1ccccc1)c1ccccc1`, the residual activity was 63.8%.
Same read-out and setting: the result for `c1ccc(C(CCNCc2nnnn2C2CCCCC2)c2ccccc2)cc1` reads 54.6%; that for `c1ccc(C(CCCNCc2nnnn2C2CCCCC2)c2ccccc2)cc1`, 70.6%; that for `c1ccc(C(NCc2nnn[nH]2)c2ccccc2)cc1`, 69.7%.
Take `CC(C)(C)CC(C)(C)n1nnnc1CNCCCn1c2ccccc2c2ccccc21`: the residual activity worked out at 75.1%.
For `C(CNCc1nnn[nH]1)=C(c1ccccc1)c1ccccc1`, the residual activity stood at 80.5%.
With `c1ccc(Cn2nnnc2CNCCCC(c2ccccc2)c2ccccc2)cc1`, the residual activity is 68.1%.
With `C(CCNCc1nnn[nH]1)=C(c1ccccc1)c1ccccc1`, the residual activity was found to be 86.1%.
On the same count and under the same terms, under `C(CCNCc1nnnn1C1CCCCC1)=C(c1ccccc1)c1ccccc1` stands 64.5%; under `c1ccc(Cn2nnnc2CNCC(c2ccccc2)c2ccccc2)cc1`, 72.4%; under `CCCCNCc1nnn[nH]1`, 105%.
On to `c1ccc(C(CCCNCc2nnn[nH]2)c2ccccc2)cc1`, for which the residual activity stood at 82%.
Still for that read-out and setting: the result for `CC(C)(C)CC(C)(C)n1nnnc1CN1CCNCC1` reads 90.2%.
With `c1ccc(C(CCNCc2nnn[nH]2)c2ccccc2)cc1`, the residual activity came to 100%.
For `c1ccc(C(CNCc2nnn[nH]2)c2ccccc2)cc1`, the residual activity was 48.2%.
Consider `C(CCNCc1nnnn1Cc1ccccc1)=C(c1ccccc1)c1ccccc1`, for which the residual activity turned out to be 69.4%.
On to `CC(C)(C)CC(C)(C)n1nnnc1CN1CCOCC1`, for which the residual activity came out at 73.4%.
Still for that read-out and setting: the result for `c1ccc(Cn2nnnc2CNC(c2ccccc2)c2ccccc2)cc1` reads 81.1%; that for `c1ccc2c(c1)c1ccccc1n2CCCNCc1nnn[nH]1`, 86.3%.

The next experiment concerns betaine/GABA transporter BGT-1 (Slc6a12, Mus musculus). Nature of the experiment: Residual mouse GAT2-mediated [3H]GABA uptake expressed in human HEK cells at 100 uM. To be noted: HEK293.
With `CC(C)(C)CC(C)(C)n1nnnc1CNC(c1ccccc1)c1ccccc1`, the residual activity amounted to 81.4%.
As to `c1ccc(C(NCc2nnn[nH]2)c2ccccc2)cc1`, the residual activity was found to be 94.2%.
In the case of `CC(C)(C)CC(C)(C)n1nnnc1CNCCCn1c2ccccc2c2ccccc21`, the residual activity is 72.6%.
In the case of `C(CNCc1nnn[nH]1)=C(c1ccccc1)c1ccccc1`, the residual activity turned out to be 82%.
For `C(CCNCc1nnn[nH]1)=C(c1ccccc1)c1ccccc1`, the residual activity is 76.9%.
On the same count and under the same terms, under `C(CCNCc1nnnn1C1CCCCC1)=C(c1ccccc1)c1ccccc1` stands 69.5%.
Same read-out and setting: the result for `c1ccc(Cn2nnnc2CNCC(c2ccccc2)c2ccccc2)cc1` reads 67.1%; that for `CCCCNCc1nnn[nH]1`, 65.3%; that for `c1ccc(C(CCCNCc2nnn[nH]2)c2ccccc2)cc1`, 89.3%.
Same read-out and setting: the result for `CC(C)(C)CC(C)(C)n1nnnc1CN1CCNCC1` reads 106%; that for `c1ccc(C(CCNCc2nnn[nH]2)c2ccccc2)cc1`, 53.2%; that for `c1ccc(C(CNCc2nnn[nH]2)c2ccccc2)cc1`, 85.8%.
Consider `C(CCNCc1nnnn1Cc1ccccc1)=C(c1ccccc1)c1ccccc1`, for which the residual activity came out at 84.1%.
As to `CC(C)(C)CC(C)(C)n1nnnc1CN1CCOCC1`, the residual activity was found to be 99%.
On the same count and under the same terms, the result for `c1ccc(Cn2nnnc2CNC(c2ccccc2)c2ccccc2)cc1` reads 84.5%; that for `c1ccc2c(c1)c1ccccc1n2CCCNCc1nnn[nH]1`, 81.6%.

A further experiment has as its system GABA transporter Slc6a13 (Mus musculus). As to the kind of experiment: Residual mouse GAT3-mediated [3H]GABA uptake expressed in human HEK cells at 100 uM. To be noted: HEK293.
Take `c1ccc(C(NCc2nnn[nH]2)c2ccccc2)cc1`: the residual activity is 94.2%.
Take `CC(C)(C)CC(C)(C)n1nnnc1CNCCCn1c2ccccc2c2ccccc21`: the residual activity came out at 68.8%.
The same measure, in the same setting: under `C(CNCc1nnn[nH]1)=C(c1ccccc1)c1ccccc1` stands 46.2%; under `C(CCNCc1nnn[nH]1)=C(c1ccccc1)c1ccccc1`, 73.8%.
In the case of `CCCCNCc1nnn[nH]1`, the residual activity was 74%.
On the same count and under the same terms, under `c1ccc(C(CCCNCc2nnn[nH]2)c2ccccc2)cc1` stands 75.1%.
Take `CC(C)(C)CC(C)(C)n1nnnc1CN1CCNCC1`: the residual activity came out at 81.4%.
The same measure, in the same setting: the result for `c1ccc(C(CCNCc2nnn[nH]2)c2ccccc2)cc1` reads 72.6%.
For `c1ccc(C(CNCc2nnn[nH]2)c2ccccc2)cc1`, the residual activity worked out at 63.5%.
Still for that read-out and setting: under `C(CCNCc1nnnn1Cc1ccccc1)=C(c1ccccc1)c1ccccc1` stands 53.5%; under `CC(C)(C)CC(C)(C)n1nnnc1CN1CCOCC1`, 63.3%.
Same read-out and setting: under `c1ccc2c(c1)c1ccccc1n2CCCNCc1nnn[nH]1` stands 83.6%.

Test system in a further experiment: not listed separately
As to the kind of experiment: Inhibition of mouse GAT4-mediated [3H]GABA uptake expressed in human HEK cells. The format is cell-based. To be noted: HEK293. Put shortly:
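Specific [3H]GABA uptake was measured at the murine transporter subtype, and results are given as pIC50 ± SEM from three independent experiments, each run in triplicate.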
As usually defined, the IC50 is the point on the concentration scale where inhibition reaches its midpoint. In turn, `CC(C)(C)CC(C)(C)n1nnnc1CNCCCC(c1ccccc1)c1ccccc1` gave an IC50 of 29.5 µM.
Still for that read-out and setting: the result for `c1ccc(C(CCNCc2nnnn2C2CCCCC2)c2ccccc2)cc1` reads 34.7 µM.

Values taken from ChEMBL document CHEMBL1914421, “Aminomethyltetrazoles as potential inhibitors of the γ-aminobutyric acid transporters mGAT1-mGAT4: synthesis and biological evaluation” (Bioorg Med Chem, 2011).
